Values after ≈ are worked out from the molar mass of the structure shown.
Key:
[1] = system: Staphylococcus epidermidis; assay: Antibacterial activity against methicillin-sensitive Staphylococcus epidermidis 09-3 after 18 to 24 hrs by NCCLS M100-S11 two fold serial dilution method; format: functional
In short: (§1)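 Two-fold serial dilution in agar medium. MIC read as the lowest concentration giving complete inhibition of bacterial growth after incubation at 35 °C for 18–24 h.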

Escherichia coli [2] = assay: Antibacterial activity against Escherichia coli 08-22 after 18 to 24 hrs by NCCLS M100-S11 two fold serial dilution method; format: functional
Pseudomonas aeruginosa [3] = assay: Antibacterial activity against Pseudomonas aeruginosa 09-33 after 18 to 24 hrs by NCCLS M100-S11 two fold serial dilution method; format: functional
Escherichia coli [4] = assay: Antibacterial activity against Escherichia coli ATCC 25922 after 18 to 24 hrs by NCCLS M100-S11 two fold serial dilution method; format: functional; settings: ATCC25922
Staphylococcus aureus [5] = assay: Antibacterial activity against methicillin-resistant Staphylococcus aureus 08-1 after 18 to 24 hrs by NCCLS M100-S11 two fold serial dilution method; format: functional; in short: as §1
Staphylococcus aureus [6] = assay: Antibacterial activity against Staphylococcus aureus ATCC 25923 after 18 to 24 hrs by NCCLS M100-S11 two fold serial dilution method; format: functional; settings: ATCC25923
[7] = system: Staphylococcus epidermidis; assay: Antibacterial activity against methicillin-sensitive Staphylococcus epidermidis 09-6 after 18 to 24 hrs by NCCLS M100-S11 two fold serial dilution method; format: functional; in short: as §1
Enterococcus faecium [8] = assay: Antibacterial activity against Enterococcus faecium 08-7 after 18 to 24 hrs by NCCLS M100-S11 two fold serial dilution method; format: functional
Pseudomonas aeruginosa [9] = assay: Antibacterial activity against Pseudomonas aeruginosa ATCC 27853 after 18 to 24 hrs by NCCLS M100-S11 two fold serial dilution method; format: functional
Enterococcus faecium [10] = assay: Antibacterial activity against Enterococcus faecium 08-2 after 18 to 24 hrs by NCCLS M100-S11 two fold serial dilution method; format: functional
Enterococcus faecalis [11] = assay: Antibacterial activity against Enterococcus faecalis 08-10 after 18 to 24 hrs by NCCLS M100-S11 two fold serial dilution method; format: functional
Streptococcus pneumoniae [12] = assay: Antibacterial activity against Streptococcus pneumoniae 08-2 after 18 to 24 hrs by NCCLS M100-S11 two fold serial dilution method; format: functional
Pseudomonas aeruginosa [13] = assay: Antibacterial activity against Pseudomonas aeruginosa 09-34 after 18 to 24 hrs by NCCLS M100-S11 two fold serial dilution method; format: functional
Escherichia coli [14] = assay: Antibacterial activity against Escherichia coli 08-21 after 18 to 24 hrs by NCCLS M100-S11 two fold serial dilution method; format: functional
[15] = system: Staphylococcus epidermidis; assay: Antibacterial activity against methicillin-resistant Staphylococcus epidermidis 09-4 after 18 to 24 hrs by NCCLS M100-S11 two fold serial dilution method; format: functional; in short: as §1
Klebsiella pneumoniae [16] = assay: Antibacterial activity against Klebsiella pneumoniae 09-23 after 18 to 24 hrs by NCCLS M100-S11 two fold serial dilution method; format: functional
Pseudomonas aeruginosa [17] = assay: Antibacterial activity against Pseudomonas aeruginosa 09-32 after 18 to 24 hrs by NCCLS M100-S11 two fold serial dilution method; format: functional
Enterococcus faecalis [18] = assay: Antibacterial activity against Enterococcus faecalis 08-12 after 18 to 24 hrs by NCCLS M100-S11 two fold serial dilution method; format: functional
Staphylococcus aureus [19] = assay: Antibacterial activity against methicillin-sensitive Staphylococcus aureus 08-1 after 18 to 24 hrs by NCCLS M100-S11 two fold serial dilution method; format: functional
[20] = Cytotoxicity against african green monkey Vero cells after 72 hrs by MTT assay; format: cell-based; settings: chlorocebus sabaeus
In short: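 Vero cells were kept in Minimum Essential Medium with Earle's salts plus 10% fetal bovine serum at 37 °C under 5% CO₂. Cells were seeded at 1 × 10⁴ per well and allowed to recover 24 h. Medium was then replaced with assay medium containing compound or no drug, and cells were exposed for 72 h. CC₅₀ is the 50% cellular cytotoxic concentration.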

Klebsiella pneumoniae [21] = assay: Antibacterial activity against Klebsiella pneumoniae 09-22 after 18 to 24 hrs by NCCLS M100-S11 two fold serial dilution method; format: functional
Streptococcus pneumoniae [22] = assay: Antibacterial activity against Streptococcus pneumoniae 08-4 after 18 to 24 hrs by NCCLS M100-S11 two fold serial dilution method; format: functional
Pseudomonas aeruginosa [23] = assay: Ratio of levofloxacin MIC to compound MIC for Pseudomonas aeruginosa ATCC 27853; format: functional
Pseudomonas aeruginosa [24] = assay: Ratio of levofloxacin MIC to compound MIC for Pseudomonas aeruginosa 09-34; format: functional
Pseudomonas aeruginosa [25] = assay: Ratio of levofloxacin MIC to compound MIC for Pseudomonas aeruginosa 09-33; format: functional
Pseudomonas aeruginosa [26] = assay: Ratio of levofloxacin MIC to compound MIC for Pseudomonas aeruginosa 09-32; format: functional

Row | Structure (SMILES) | MIC [1] | MIC (Escherichia coli [2]) | MIC (Pseudomonas aeruginosa [3]) | MIC (Escherichia coli [4]) | MIC (Staphylococcus aureus [5]) | MIC (Staphylococcus aureus [6]) | MIC [7] | MIC (Enterococcus faecium [8]) | MIC (Pseudomonas aeruginosa [9]) | MIC (Enterococcus faecium [10]) | MIC (Enterococcus faecalis [11]) | MIC (Streptococcus pneumoniae [12]) | MIC (Pseudomonas aeruginosa [13]) | MIC (Escherichia coli [14]) | MIC [15] | MIC (Klebsiella pneumoniae [16]) | MIC (Pseudomonas aeruginosa [17]) | MIC (Enterococcus faecalis [18]) | MIC (Staphylococcus aureus [19]) | CC50 at 72 h [20] | other results
1 | COc1c(N2CCN(CC(C)=O)C(C)C2)c(F)cc2c(=O)c(C(=O)O)cn(C3CC3)c12 (centres undefined) | 0.25 µg/mL (≈ 0.579 µM) | 32 µg/mL (≈ 74.2 µM) | 128 µg/mL (≈ 297 µM) | 8 µg/mL (≈ 18.5 µM) | 16 µg/mL (≈ 37.1 µM) | 0.25 µg/mL (≈ 0.579 µM) | 0.25 µg/mL (≈ 0.579 µM) | 32 µg/mL (≈ 74.2 µM) | 8 µg/mL (≈ 18.5 µM) | 32 µg/mL (≈ 74.2 µM) | 32 µg/mL (≈ 74.2 µM) | 32 µg/mL (≈ 74.2 µM) | 16 µg/mL (≈ 37.1 µM) | 128 µg/mL (≈ 297 µM) | 2 µg/mL (≈ 4.64 µM) | 2 µg/mL (≈ 4.64 µM) | 2 µg/mL (≈ 4.64 µM) | 128 µg/mL (≈ 297 µM) | 1 µg/mL (≈ 2.32 µM) | 500 µg/mL (≈ 1160 µM) | MIC (Klebsiella pneumoniae [21]): 16 µg/mL (≈ 37.1 µM); MIC (Streptococcus pneumoniae [22]): 2 µg/mL (≈ 4.64 µM)
2 | CCO/N=C(\C)CCN1CCN(c2c(F)cc3c(=O)c(C(=O)O)cn(C4CC4)c3c2OC)CC1C (centres undefined) | 0.5 µg/mL (≈ 1.02 µM) | > 128 µg/mL | > 128 µg/mL | > 128 µg/mL | 16 µg/mL (≈ 32.7 µM) | 64 µg/mL (≈ 131 µM) | 0.5 µg/mL (≈ 1.02 µM) | > 128 µg/mL | > 128 µg/mL | > 128 µg/mL | > 128 µg/mL | 128 µg/mL (≈ 262 µM) | > 128 µg/mL | > 128 µg/mL | 0.5 µg/mL (≈ 1.02 µM) | > 128 µg/mL | 128 µg/mL (≈ 262 µM) | > 128 µg/mL | 128 µg/mL (≈ 262 µM) | 88.4 µg/mL (≈ 181 µM) | MIC (Klebsiella pneumoniae [21]): 128 µg/mL (≈ 262 µM); MIC (Streptococcus pneumoniae [22]): > 128 µg/mL
3 | COc1c(N2CCN(CC/C(C)=N/Nc3ccccc3)C(C)C2)c(F)cc2c(=O)c(C(=O)O)cn(C3CC3)c12 (centres undefined) | 0.06 µg/mL (≈ 0.112 µM) | 1 µg/mL (≈ 1.87 µM) | 0.5 µg/mL (≈ 0.933 µM) | 0.25 µg/mL (≈ 0.467 µM) | 0.25 µg/mL (≈ 0.467 µM) | 0.06 µg/mL (≈ 0.112 µM) | 0.25 µg/mL (≈ 0.467 µM) | 0.5 µg/mL (≈ 0.933 µM) | 0.5 µg/mL (≈ 0.933 µM) | 0.5 µg/mL (≈ 0.933 µM) | 0.5 µg/mL (≈ 0.933 µM) | 0.5 µg/mL (≈ 0.933 µM) | 0.25 µg/mL (≈ 0.467 µM) | 1 µg/mL (≈ 1.87 µM) | 0.06 µg/mL (≈ 0.112 µM) | 1 µg/mL (≈ 1.87 µM) | 0.5 µg/mL (≈ 0.933 µM) | 1 µg/mL (≈ 1.87 µM) | 0.125 µg/mL (≈ 0.233 µM) | 62.5 µg/mL (≈ 117 µM) | Ratio (Pseudomonas aeruginosa [23]): 2; Ratio (Pseudomonas aeruginosa [24]): 2; Ratio (Pseudomonas aeruginosa [25]): 2; Ratio (Pseudomonas aeruginosa [26]): 2; MIC (Klebsiella pneumoniae [21]): 0.5 µg/mL (≈ 0.933 µM); MIC (Streptococcus pneumoniae [22]): 0.25 µg/mL (≈ 0.467 µM)
4 | CCOC(=O)CN1CCN(c2c(F)cc3c(=O)c(C(=O)O)cn(C4CC4)c3c2OC)CC1C (centres undefined) | 4 µg/mL (≈ 8.67 µM) | > 128 µg/mL | > 128 µg/mL | 128 µg/mL (≈ 277 µM) | > 128 µg/mL | 4 µg/mL (≈ 8.67 µM) | 4 µg/mL (≈ 8.67 µM) | > 128 µg/mL | 128 µg/mL (≈ 277 µM) | > 128 µg/mL | > 128 µg/mL | > 128 µg/mL | > 128 µg/mL | > 128 µg/mL | 4 µg/mL (≈ 8.67 µM) | > 128 µg/mL | > 128 µg/mL | > 128 µg/mL | 4 µg/mL (≈ 8.67 µM) | 1000 µg/mL (≈ 2170 µM) | MIC (Klebsiella pneumoniae [21]): > 128 µg/mL; MIC (Streptococcus pneumoniae [22]): 4 µg/mL (≈ 8.67 µM)
5 | COc1c(N2CCN(CC/C(C)=N/O)C(C)C2)c(F)cc2c(=O)c(C(=O)O)cn(C3CC3)c12 (centres undefined) | 0.25 µg/mL (≈ 0.543 µM) | 64 µg/mL (≈ 139 µM) | > 128 µg/mL | 16 µg/mL (≈ 34.7 µM) | 32 µg/mL (≈ 69.5 µM) | 2 µg/mL (≈ 4.34 µM) | 0.25 µg/mL (≈ 0.543 µM) | 64 µg/mL (≈ 139 µM) | 8 µg/mL (≈ 17.4 µM) | 64 µg/mL (≈ 139 µM) | > 128 µg/mL | 32 µg/mL (≈ 69.5 µM) | 8 µg/mL (≈ 17.4 µM) | 64 µg/mL (≈ 139 µM) | 0.25 µg/mL (≈ 0.543 µM) | 8 µg/mL (≈ 17.4 µM) | 4 µg/mL (≈ 8.69 µM) | > 128 µg/mL | 32 µg/mL (≈ 69.5 µM) | 44.2 µg/mL (≈ 96 µM) | MIC (Klebsiella pneumoniae [21]): 64 µg/mL (≈ 139 µM); MIC (Streptococcus pneumoniae [22]): 4 µg/mL (≈ 8.69 µM)

From ChEMBL document CHEMBL1817648, “Synthesis and in vitro antibacterial activity of a series of novel gatifloxacin derivatives” (Eur J Med Chem, 2011)
